For test [1], the system named is U-937. Nature of the test: In vitro inhibitory concentration required to inhibit the growth of U937 cells was determined at 10 hr by mitotic block reversibility assay. It counts as functional. Particulars: Homo sapiens, U-937, 10 h. A digest of the protocol:
(§1)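 Human histiocytic lymphoma U937 cells, read by flow cytometry. Scores whether a complete mitotic block is maintained 10 h after drug washout.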

The nature of test [2]: In vitro reversibility ratio in U937 cells. The class given is functional, U-937. The essentials:
as §1

Test [3] relates to U-937. Nature of the test: In vitro inhibitory concentration required to inhibit the growth of U937 cells was determined at 0 hr by mitotic block reversibility assay. It counts as functional. The following applies: Homo sapiens, U-937, 0 h.
Test [4] deals with P388. Put plainly: Fold resistance calculated as the inhibition concentration ratio between retrovirally transformed murine P388/VMDRC.04 and parental P388 cells. The class given is functional. The essentials: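 Readout of P-glycoprotein (PgP) susceptibility: IC50 in the retrovirally transformed P388/VMDRC.04 line divided by IC50 in parental P388 cells, giving fold resistance.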

Test [5] relates to DLD-1. Nature of the test: In vitro inhibitory concentration required to inhibit the growth of DLD-1 cells under continuous exposure conditions for 3-4 days. The class given is functional, cell-based. Particulars: Homo sapiens. The essentials: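 Human colon cancer DLD-1 cells grown under continuous drug exposure for 3–4 days. Growth inhibition measured and IC50 reported ± SEM, n = number of experiments.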

As usually defined, the IC99 is the concentration needed for an effect of 99%. Low readings indicate greater potency, high ones weaker potency. By IC50 is commonly meant the concentration needed to halve the response being measured. A higher IC50 goes with weaker potency in that assay. For `C=C1C[C@@H]2CC[C@@]34C[C@@H]5O[C@@H]6C(O[C@H]7CC[C@H](CC(=O)C[C@@H]8[C@@H](OC)[C@@H](C[C@H](O)COS(C)(=O)=O)O[C@H]8C[C@H]8O[C@@H](CC[C@@H]1O2)C[C@@H](C)C8=C)O[C@@H]7[C@@H]6O3)[C@H]5O4`, the results for the IC99 in test [1] and in test [3] were 0.03 µM and 0.003 µM, respectively. In test [2], the Reversibility ratio is 10. Moreover, in test [4], the FR is listed as 3. In addition, 0.8 nM corresponded to half-maximal inhibition in test [5] (IC50).
Turning to `C=C1C[C@@H]2CC[C@@]34C[C@@H]5O[C@@H]6C(O[C@H]7CC[C@H](CC(=O)C[C@@H]8[C@@H](OC)[C@@H](C[C@H](O)COS(=O)(=O)c9ccc(C)cc9)O[C@H]8C[C@H]8O[C@@H](CC[C@@H]1O2)C[C@@H](C)C8=C)O[C@@H]7[C@@H]6O3)[C@H]5O4`, the concentration for an effect of 99% (IC99) in test [1] worked out at 0.03 µM; in test [3], 0.007 µM. Also, the Reversibility ratio in test [2] worked out at 4. Further, in test [4], the FR was 2.4. The IC50 in test [5] came out at 2 nM.
Turning to `C=C1C[C@@H]2CC[C@@]34C[C@@H]5O[C@@H]6C(O[C@H]7CC[C@H](CC(=O)O[C@@H]8[C@@H](C)[C@@H]9O[C@H](CO)[C@@H](O)C[C@@H]9O[C@H]8C[C@H]8O[C@@H](CC[C@@H]1O2)C[C@@H](C)C8=C)O[C@@H]7[C@@H]6O3)[C@H]5O4`, the Reversibility ratio in test [2] came to 24. In test [3], the IC99 was found to be 0.009 µM.
As for `C=C1C[C@@H]2CC[C@@]34C[C@@H]5O[C@@H]6C(O[C@H]7CC[C@H](CC(=O)C[C@@H]8[C@@H](OC)[C@@H](C[C@H](O)CO)O[C@H]8C[C@H]8O[C@@H](CC[C@@H]1O2)C[C@@H](C)C8=C)O[C@@H]7[C@@H]6O3)[C@H]5O4`, the IC99 came out at 0.038 µM in test [1] and 0.003 µM in test [3]. The Reversibility ratio in test [2] worked out at 13. Also, in test [4], the FR is recorded as 9.7. In test [5], this molecule returned an IC50 of 1 nM.
The matching figures for `C=C1C[C@@H]2CC[C@@]34C[C@@H]5O[C@@H]6C(O[C@H]7CC[C@H](CC(=O)C[C@@H]8[C@@H](OC)[C@@H](C[C@H](O)CC#N)O[C@H]8C[C@H]8O[C@@H](CC[C@@H]1O2)C[C@@H](C)C8=C)O[C@@H]7[C@@H]6O3)[C@H]5O4`: 0.03 µM, 0.002 µM, 15, 7 and 0.49 nM.
In the case of `C=C1C[C@@H]2CC[C@@]34C[C@@H]5O[C@@H]6C(O[C@H]7CC[C@H](CC(=O)C[C@@H]8[C@@H](OC)[C@@H](C[C@H](O)CSc9ccc(OC)cc9)O[C@H]8C[C@H]8O[C@@H](CC[C@@H]1O2)C[C@@H](C)C8=C)O[C@@H]7[C@@H]6O3)[C@H]5O4`, the concentration for an effect of 99% (IC99) turned out to be 0.03 µM in test [1] and 0.003 µM in test [3]. Besides, the Reversibility ratio in test [2] is 10. The FR in test [4] was 1.7. The same molecule returned an IC50 in test [5] of 0.71 nM.
In the same order, the values of `C=C1C[C@@H]2CC[C@@]34C[C@@H]5O[C@@H]6C(O[C@H]7CC[C@H](CC(=O)O[C@@H]8[C@@H](C)[C@@H]9O[C@@H]%10C[C@]%11(C[C@@H]%12O[C@]%13(C[C@H](C)[C@@H]%14O[C@H]([C@@H](O)C[C@@H](O)CO)C[C@@H]%14O%13)C[C@H](C)[C@@H]%12O%11)O[C@@H]%10C[C@@H]9O[C@H]8C[C@H]8O[C@@H](CC[C@@H]1O2)C[C@@H](C)C8=C)O[C@@H]7[C@@H]6O3)[C@H]5O4` are 0.025 µM, 0.008 µM, 3, 2.8 and 0.74 nM.
In the same order, the values of `C=C1C[C@@H]2CC[C@@]34C[C@@H]5O[C@@H]6C(O[C@H]7CC[C@H](CC(=O)C[C@@H]8[C@@H](OC)[C@@H](C[C@H](O)COC(=O)Nc9ccc(OC)cc9)O[C@H]8C[C@H]8O[C@@H](CC[C@@H]1O2)C[C@@H](C)C8=C)O[C@@H]7[C@@H]6O3)[C@H]5O4` are 0.03 µM, 0.003 µM, 10, 5.8 and 0.86 nM.
The matching figures for `C=C1C[C@@H]2CC[C@@]34C[C@@H]5O[C@@H]6C(O[C@H]7CC[C@H](CC(=O)C[C@@H]8[C@@H](OC)[C@@H](C[C@@H](O)CO)O[C@H]8C[C@H]8O[C@@H](CC[C@@H]1O2)C[C@@H](C)C8=C)O[C@@H]7[C@@H]6O3)[C@H]5O4`: 0.1 µM, 0.003 µM, 33, 13 and 1.9 nM.
In the case of `C=C1C[C@@H]2CC[C@@]34C[C@@H]5O[C@@H]6C(O[C@H]7CC[C@H](CC(=O)O[C@@H]8[C@@H](OC)[C@H](O)[C@H](CCO)O[C@H]8C[C@H]8O[C@@H](CC[C@@H]1O2)C[C@@H](C)C8=C)O[C@@H]7[C@@H]6O3)[C@H]5O4`, the Reversibility ratio in test [2] is recorded as 30. The molecule further gave an IC99 in test [3] of 0.01 µM.
In the same order, the values of `C=C1C[C@@H]2CC[C@@]34C[C@@H]5O[C@@H]6C(O[C@H]7CC[C@H](CC(=O)O[C@@H]8[C@@H](OC)[C@@H](C[C@H](O)CO)O[C@H]8C[C@H]8O[C@@H](CC[C@@H]1O2)C[C@@H](C)C8=C)O[C@@H]7[C@@H]6O3)[C@H]5O4` are 8 and 0.002 µM.
For `C=C1C[C@@H]2CC[C@@]34C[C@@H]5O[C@@H]6C(O[C@H]7CC[C@H](CC(=O)C[C@@H]8[C@@H](OC)[C@@H](C[C@H](O)COC(=O)Nc9ccc(Cl)cc9)O[C@H]8C[C@H]8O[C@@H](CC[C@@H]1O2)C[C@@H](C)C8=C)O[C@@H]7[C@@H]6O3)[C@H]5O4`, the 99% effect concentration (IC99) in test [1] was 0.065 µM; in test [3], 0.003 µM. Further, the Reversibility ratio in test [2] is recorded as 22. Moreover, the FR in test [4] was 8.6. In test [5], this molecule registered an IC50 of 1.3 nM.
In the same order, the values of `C=C1C[C@@H]2CC[C@@]34C[C@@H]5O[C@@H]6C(O[C@H]7CC[C@H](CC(=O)C[C@@H]8[C@@H](OC)[C@@H](C[C@H](O)COC(=O)Nc9ccccc9)O[C@H]8C[C@H]8O[C@@H](CC[C@@H]1O2)C[C@@H](C)C8=C)O[C@@H]7[C@@H]6O3)[C@H]5O4` are 0.065 µM, 0.003 µM, 22, 5.7 and 1 nM.
The matching figures for `C=C1C[C@@H]2CC[C@@]34C[C@@H]5O[C@@H]6C(O[C@H]7CC[C@H](CC(=O)C[C@@H]8[C@@H](OC)[C@@H](C[C@H](O)CN=[N+]=[N-])O[C@H]8C[C@H]8O[C@@H](CC[C@@H]1O2)C[C@@H](C)C8=C)O[C@@H]7[C@@H]6O3)[C@H]5O4`: 0.03 µM, 0.003 µM, 10, 1.9 and 0.53 nM.
In the same order, the values of `C=C1C[C@@H]2CC[C@@]34C[C@@H]5O[C@@H]6C(O[C@H]7CC[C@H](CC(=O)C[C@@H]8[C@@H](OC)[C@@H](C[C@H](O)CSc9ccc(Cl)cc9)O[C@H]8C[C@H]8O[C@@H](CC[C@@H]1O2)C[C@@H](C)C8=C)O[C@@H]7[C@@H]6O3)[C@H]5O4` are 0.2 µM, 0.01 µM, 20, 2 and 1.2 nM.
Turning to `C=C1C[C@@H]2CC[C@@]34C[C@@H]5O[C@@H]6C(O[C@H]7CC[C@H](CC(=O)C[C@@H]8[C@@H](OC)[C@@H](CCO)O[C@H]8C[C@H]8O[C@@H](CC[C@@H]1O2)C[C@@H](C)C8=C)O[C@@H]7[C@@H]6O3)[C@H]5O4`, the values for the IC99 in test [1] and in test [3] were 0.1 µM and 0.003 µM, respectively. The Reversibility ratio in test [2] amounted to 33. Also, in test [4], the FR is listed as 8.5. In test [5], the concentration for half-maximal inhibition (IC50) stood at 0.66 nM.
Consider `C=C1C[C@@H]2CC[C@@]34C[C@@H]5O[C@@H]6C(O[C@H]7CC[C@H](CC(=O)C[C@@H]8[C@@H](OC)[C@@H](CC(=O)CO)O[C@H]8C[C@H]8O[C@@H](CC[C@@H]1O2)C[C@@H](C)C8=C)O[C@@H]7[C@@H]6O3)[C@H]5O4`, for which the IC99 in test [1] amounted to 0.03 µM; in test [3] it was 0.003 µM. Moreover, the Reversibility ratio in test [2] is given as 10. In test [4], the FR was 3.7. For the same molecule, half-maximal inhibition in test [5] (IC50) required 1.1 nM.
